27 molecules from ChEMBL document CHEMBL4308879, “Seco-4-methyl-DCK derivatives as potent chemosensitizers” (Bioorg Med Chem Lett, 2019) can be followed below.

The nature of series [1]: Cytotoxicity against HOSEC assessed as survival at 10 uM after 48 hrs by MTT assay relative to control. The settings on record: human, HOSEC cells; read-out: Survival. The gist of the method: (§1)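 Survival ratio (%) determined from the surviving fraction after treatment. Reported as mean of three independent experiments.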
(In general: Tetrazolium dyes change colour on reduction, which living cells bring about.)

Series [2] in a line: Cytotoxicity against HUVEC assessed as survival at 10 uM after 48 hrs by MTT assay relative to control. The class given is cell-based. The settings on record: human, HUVEC cells; read-out: Survival. The gist of the method: as §1
Series [3] can be described thus: Cytotoxicity against human T29 cells assessed as survival at 10 uM after 48 hrs by MTT assay relative to control. The class given is cell-based. The settings on record: read-out: Survival. The gist of the method:
as §1

Series [4] in a line: Cytotoxicity against human A2780/TAX cells assessed as survival at 10 uM after 48 hrs by MTT assay relative to control. The class given is cell-based, A2780/Taxol. The following applies: read-out: Survival. In outline: as §1
The subject of series [5] is A2780/Taxol. In words: Reversal ratio of IC50 for paclitaxel-induced cytotoxicity against human A2780/TAX cells in absence of compound to IC50 paclitaxel-induced cytotoxicity against human A2780/TAX cells in presence of compound. Format: functional.
Series [6] in a line: Cytotoxicity against human A2780/CDDP cells assessed as survival at 10 uM after 48 hrs by MTT assay relative to control. The class given is cell-based. The settings on record: read-out: Survival. The gist of the method:
as §1

A short description of series [7]: Cytotoxicity against human KBV cells assessed as survival at 10 uM after 48 hrs by MTT assay relative to control. The following applies: read-out: Survival. Format: cell-based. In outline: as §1
Series [8] is described as follows: Reversal ratio of IC50 for cisplatin-induced cytotoxicity against human A2780/CDDP cells in absence of compound to IC50 for cisplatin-induced cytotoxicity against human A2780/CDDP cells in presence of compound. The class given is functional.
Series [9] in a line: Reversal ratio of IC50 for vincristine-induced cytotoxicity against human KBV cells in absence of compound to IC50 for vincristine-induced cytotoxicity against human KBV cells in presence of compound. The class given is functional.
The subject of series [10] is KB. In words: Cytotoxicity against human KB cells after 48 hrs by MTT assay. Format: functional, cell-based.
Series [11] is described as follows: Resistance ratio of IC50 for human KBV cells to IC50 for human KB cells. The class given is functional.

Consider `COc1ccc(C(=O)OCc2c(OC(C)C)ccc3c(C)cc(=O)oc23)cc1OC`, for which the viability at 48 h, 10 µM stood at 107% in [1], 84.2% in [2], 101% in series [3] and 102% in series [4]. In series [5], the “Ratio IC50” value stood at 197.

For `CCOc1ccc2c(C)cc(=O)oc2c1COC(=O)/C=C/c1ccc(OC)cc1`, the viability at 48 h, 10 µM was 84.9% in [1]; 93.8% in [2]; 98.9% in [3]; 83.6% in [4]; 123% in series [6]; 105% in series [7]. For the same molecule, the “Ratio IC50” value in series [5] amounted to 735; in series [8], 0.76; in series [9], 793.

`CCOc1ccc2c(C)cc(=O)oc2c1COC(=O)c1ccc(OC)c(OC)c1`: the viability at 48 h, 10 µM in series [1] was found to be 72%; in series [2], 83.4%; in [3] it was 86.1%; in [4], 83.1%. The “Ratio IC50” value in series [5] is given as 101.

As for `CCOc1ccc2c(C)cc(=O)oc2c1COC(=O)CCc1ccc(OC)cc1`, the viability at 48 h, 10 µM in [1] turned out to be 73.5%; in series [2], 85%; in series [3], 91.3%; in series [4], 101%. Further, in series [5], the “Ratio IC50” value is given as 6.

In the case of `Cc1cc(=O)oc2c(COC(=O)c3ccc(F)cc3)c(OC(C)C)ccc12`, the viability at 48 h, 10 µM came to 70.5% in [1], 79.7% in series [2], 85.3% in series [3] and 102% in series [4]. The “Ratio IC50” value in series [5] is recorded as 93.

Take `CCOc1ccc2c(C)cc(=O)oc2c1COC(=O)c1ccc(C)cc1`: the viability at 48 h, 10 µM is 64.7% in series [1], 77.1% in series [2], 86.1% in series [3] and 95.8% in [4]. The “Ratio IC50” value in series [5] came out at 26.

With `CCOc1ccc2c(C)cc(=O)oc2c1COC(=O)/C=C/c1ccccc1`, the viability at 48 h, 10 µM came to 92.2% in series [1], 84.7% in series [2], 98.7% in series [3] and 98.9% in [4]. For the same molecule, the “Ratio IC50” value in [5] turned out to be 97.

As to `CCOc1ccc2c(C)cc(=O)oc2c1COC(=O)c1cccc(N(C)C)c1`, the viability at 48 h, 10 µM in [1] was found to be 97.2%; in series [2], 96.3%; in series [3] it was 106%; in series [4], 97%; in [6], 117%; in series [7] it was 104%. Moreover, the entries for the “Ratio IC50” value in series [5], in series [8] and in series [9] were 224, 0.83 and 314, respectively.

In the case of `CCOc1ccc2c(C)cc(=O)oc2c1COC(=O)/C=C/c1ccc(Cl)cc1`, the viability at 48 h, 10 µM was found to be 90.7% in series [1], 101% in series [2], 106% in series [3] and 102% in series [4]. Also, in series [5], the “Ratio IC50” value is recorded as 14.

In the case of `CCOc1ccc2c(C)cc(=O)oc2c1COC(=O)c1ccc(C(C)(C)C)cc1`, the viability at 48 h, 10 µM in series [1] stood at 79.8%; in [2], 76%; in series [3], 87.1%; in series [4], 95.1%. For the same molecule, the “Ratio IC50” value in series [5] was 158.

Take `CCOc1ccc2c(C)cc(=O)oc2c1COC(=O)c1cccc(OC)c1`: the viability at 48 h, 10 µM was 68.4% in series [1], 79.8% in [2], 83.4% in series [3] and 76.5% in series [4]. In series [5], the “Ratio IC50” value is reported as 56.

In turn, `CC[C@]1(O)C[C@H]2CN(CCc3c([nH]c4ccccc34)[C@@](C(=O)OC)(c3cc4c(cc3OC)N(C=O)[C@H]3[C@@](O)(C(=O)OC)[C@H](OC(C)=O)[C@]5(CC)C=CCN6CC[C@]43[C@@H]65)C2)C1` [VINCRISTINE] gave an IC50 in series [10] of 0.21 nM. Also, in series [11], the “Ratio IC50” value is recorded as 3173.

For the molecule `Cc1ccc(C(=O)OCc2c(OC(C)C)ccc3c(C)cc(=O)oc23)cc1`, the viability at 48 h, 10 µM in series [1] worked out at 79.8%; in series [2], 75.6%; in series [3], 91.2%; in [4], 95.2%. In addition, in series [5], the “Ratio IC50” value came out at 95.

For the molecule `CCOc1ccc2c(C)cc(=O)oc2c1COC(=O)c1ccc(F)cc1`, the viability at 48 h, 10 µM in [1] is 78.3%; in [2], 87.2%; in series [3] it was 88.6%; in [4], 93.4%. In addition, the “Ratio IC50” value in series [5] was found to be 61.

For the molecule `CCCc1ccc(C(=O)OCc2c(OCC)ccc3c(C)cc(=O)oc23)cc1`, the viability at 48 h, 10 µM in [1] was determined as 76%; in [2] it was 78.4%; in series [3], 97.2%; in series [4], 84%. Further, the “Ratio IC50” value in [5] came to 54.

For `CCOc1ccc2c(C)cc(=O)oc2c1COC(=O)c1ccc(Cl)c([N+](=O)[O-])c1`, the viability at 48 h, 10 µM in series [1] was 50.1%; in series [2], 81%; in series [3], 72.6%; in [4], 78.7%. Further, the “Ratio IC50” value in series [5] worked out at 31.

For `CCOc1ccc2c(C)cc(=O)oc2c1COC(=O)c1c(F)cccc1F`, the viability at 48 h, 10 µM in [1] was 78.2%; in series [2], 86.3%; in series [3], 94.6%; in [4], 101%. For the same molecule, the “Ratio IC50” value in series [5] is recorded as 72.

On to `Cc1cc(=O)oc2c(CO)c(OC(C)C)ccc12`, for which the viability at 48 h, 10 µM in series [1] was found to be 80.2%; in series [2], 84.7%; in series [3], 88.6%; in series [4], 94.6%.

`CCOc1ccc2c(C)cc(=O)oc2c1COC(=O)c1cc(OC)c(OC)cc1OC`: the viability at 48 h, 10 µM amounted to 78.2% in [1], 88.8% in [2], 89.5% in [3] and 84.1% in series [4]. The “Ratio IC50” value in series [5] worked out at 47.

`Cc1cc(=O)oc2c(COC(=O)c3cccc(N(C)C)c3)c(OC(C)C)ccc12`: the viability at 48 h, 10 µM in series [1] stood at 76%; in series [2] it was 84.8%; in [3] it was 90.8%; in [4] it was 102%. Further, the “Ratio IC50” value in series [5] was 86.

For `COc1ccc(/C=C/C(=O)OCc2c(OC(C)C)ccc3c(C)cc(=O)oc23)cc1`, the viability at 48 h, 10 µM in series [1] is 93.6%; in [2], 98.9%; in [3], 90.4%; in series [4], 98.1%; in series [6] it was 131%; in [7], 108%. For the same molecule, the “Ratio IC50” value in series [5] is 496; in series [8] it was 0.78; in series [9] it was 1257.

For the molecule `Cc1cc(=O)oc2c(COC(=O)/C=C/c3ccccc3)c(OC(C)C)ccc12`, the viability at 48 h, 10 µM was 105% in [1], 95.9% in [2], 104% in [3] and 103% in [4]. For the same molecule, the “Ratio IC50” value in [5] amounted to 32.

Consider `Cc1cc(=O)oc2c(COC(=O)c3ccc(C(C)(C)C)cc3)c(OC(C)C)ccc12`, for which the viability at 48 h, 10 µM stood at 90.6% in [1], 83.7% in series [2], 96% in series [3] and 104% in [4]. Further, the “Ratio IC50” value in [5] is reported as 72.

Take `CCOc1ccc2c(C)cc(=O)oc2c1COC(=O)c1cc(OC)c(OC)c(OC)c1`: the viability at 48 h, 10 µM in series [1] is 86.7%; in series [2], 99.7%; in series [3] it was 103%; in series [4], 97.6%. For the same molecule, the “Ratio IC50” value in series [5] was determined as 51.

As for `COc1cc(C(=O)OCc2c(OC(C)C)ccc3c(C)cc(=O)oc23)cc(OC)c1OC`, the viability at 48 h, 10 µM in [1] is 61.7%; in series [2], 73.1%; in series [3], 81.5%; in [4], 94.6%; in series [6] it was 65.5%; in series [7] it was 96.1%. The “Ratio IC50” value in series [5] was found to be 354; in series [8] it was 0.86; in series [9] it was 134.

With `COc1cc(OC)c(C(=O)OCc2c(OC(C)C)ccc3c(C)cc(=O)oc23)cc1OC`, the viability at 48 h, 10 µM is 86.3% in [1], 72.7% in series [2], 90.9% in [3] and 106% in series [4]. Moreover, the “Ratio IC50” value in [5] was found to be 161.

Consider `CCCc1ccc(C(=O)OCc2c(OC(C)C)ccc3c(C)cc(=O)oc23)cc1`, for which the viability at 48 h, 10 µM in [1] turned out to be 87.5%; in series [2], 82.2%; in series [3], 92.7%; in [4], 101%. Moreover, the “Ratio IC50” value in series [5] is recorded as 45.

In general, IC50 refers to the midpoint of a concentration-inhibition curve. Lower therefore signals greater potency in that assay.
